pKi: −log10 of the molar value. ≈ marks a conversion by molar mass, not a printed value.

A word on the pKi: it is the Ki on a negative log10 scale, so that one unit is a factor of ten. One may read the MIC as the smallest concentration in the dilution series that meets the test's criterion for growth inhibition. Higher therefore signals weaker potency.

Assay [1] addresses T1, Serine/threonine-protein kinase PknB (Mycobacterium tuberculosis, UniProt P9WI81).
T1 sequence (P9WI81 whole entry): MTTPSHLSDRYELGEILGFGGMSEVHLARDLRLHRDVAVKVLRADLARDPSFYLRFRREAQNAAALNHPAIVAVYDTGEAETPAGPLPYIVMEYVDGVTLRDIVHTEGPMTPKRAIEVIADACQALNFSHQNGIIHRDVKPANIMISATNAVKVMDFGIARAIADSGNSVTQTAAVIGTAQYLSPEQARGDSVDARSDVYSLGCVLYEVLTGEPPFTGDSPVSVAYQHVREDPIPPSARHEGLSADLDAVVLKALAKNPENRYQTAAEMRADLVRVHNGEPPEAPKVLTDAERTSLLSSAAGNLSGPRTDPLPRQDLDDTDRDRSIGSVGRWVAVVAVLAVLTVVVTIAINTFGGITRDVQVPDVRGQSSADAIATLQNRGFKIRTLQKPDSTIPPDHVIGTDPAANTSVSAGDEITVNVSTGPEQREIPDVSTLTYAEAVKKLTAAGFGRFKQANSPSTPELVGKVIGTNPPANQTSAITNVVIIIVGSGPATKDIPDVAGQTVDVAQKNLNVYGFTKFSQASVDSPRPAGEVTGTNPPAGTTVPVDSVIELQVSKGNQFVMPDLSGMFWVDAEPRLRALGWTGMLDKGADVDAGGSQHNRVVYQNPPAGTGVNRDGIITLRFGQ
In words: Inhibition of Mycobacterium tuberculosis PknB.

The subject of assay [2] is Mycobacterium tuberculosis. In words: Anti-tubercular activity against Mycobacterium tuberculosis H37Rv by resazurin microtitre assay. Format: functional. In outline: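 Value is the minimum inhibitory concentration (MIC) found by the resazurin microtitre (REMA) method.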
For orientation: Alamar Blue is a resazurin reagent that responds to reducing activity.

In assay [1], `NNC(=O)CC(=O)Nc1ccc(F)c(Cl)c1` had a pKi of 5.45. The same compound returned an MIC in assay [2] of 50 mg/L (≈ 204 µM).

As for `NNC(=O)CC(=O)NCc1ccco1`, the pKi in assay [1] is 4.73. In addition, the MIC in assay [2] is more than 100 mg/L.

For `NNC(=O)CC(=O)Nc1cccc([N+](=O)[O-])c1`, the pKi in assay [1] is 4.90. In addition, in assay [2], the MIC was more than 100 mg/L.

As for `NNC(=O)CC(=O)Nc1ccccc1C(=O)O`, the pKi in assay [1] was 5.14. Further, in assay [2], the MIC worked out at 50 mg/L (≈ 211 µM).

Take `NNC(=O)CC(=O)Nc1ccc([N+](=O)[O-])cc1[N+](=O)[O-]`: the pKi in assay [1] was 5.20. Moreover, in assay [2], the MIC was more than 100 mg/L.

As for `NNC(=O)CC(=O)Nc1ccc(S(=O)(=O)O)cc1`, the pKi in assay [1] is 5.12. Also, in assay [2], the minimum inhibitory concentration (MIC) was 50 mg/L (≈ 183 µM).

As for `CCN(CC)c1ccc(NC(=O)CC(=O)NN)cc1`, in assay [1], the pKi was 4.88. In addition, the MIC in assay [2] is 100 mg/L (≈ 378 µM).

In the case of `CCCCc1ccc(NC(=O)CC(=O)NN)cc1`, the pKi in assay [1] was 4.58. Besides, in assay [2], inhibition of growth (MIC) required 12.5 mg/L (≈ 50.1 µM).

With `NNC(=O)CC(=O)Nc1ccc(C(=O)O)cc1`, the negative-log Ki (pKi) in assay [1] is 5.41. The MIC in assay [2] is 12.5 mg/L (≈ 52.7 µM).

`CCCc1ccc(NC(=O)CC(=O)NN)cc1`: the pKi in assay [1] is 5.04. Besides, the MIC in assay [2] came out at 12.5 mg/L (≈ 53.1 µM).

Compound `NNC(=O)CC(=O)Nc1ccc(Cl)c(Cl)c1` gave a pKi in assay [1] of 5.04. The MIC in assay [2] was more than 100 mg/L.

In turn, `COc1ccc(NC(=O)CC(=O)NN)c(OC)c1` gave a pKi in assay [1] of 5.28. The MIC in assay [2] is more than 100 mg/L.

With `CO[C@H]1/C=C/O[C@@]2(C)Oc3c(C)c(O)c4c(O)c(c(/C=N/N5CCN(C)CC5)c(O)c4c3C2=O)NC(=O)/C(C)=C\C=C\[C@H](C)[C@H](O)[C@@H](C)[C@@H](O)[C@@H](C)[C@H](OC(C)=O)[C@@H]1C` [RIFAMPIN], the MIC in assay [2] turned out to be 0.01 mg/L (≈ 0.0122 µM).

As to `NNC(=O)CC(=O)Nc1ccccc1[N+](=O)[O-]`, the pKi in assay [1] is 4.64. In assay [2], this compound showed an MIC of more than 100 mg/L.

Turning to `NNC(=O)CC(=O)Nc1ccc([N+](=O)[O-])cc1`, the pKi in assay [1] is 4.97. Further, the MIC in assay [2] was more than 100 mg/L.

The compound `COc1ccc(OC)c(NC(=O)CC(=O)NN)c1` gave a pKi in assay [1] of 5.15. The same compound registered an MIC in assay [2] of more than 100 mg/L.

`NNC(=O)c1ccncc1` [ISONIAZID]: the lowest concentration to inhibit growth in assay [2] (MIC) was 0.02 mg/L (≈ 0.146 µM).

`NNC(=O)CC(=O)Nc1cc(Cl)cc(Cl)c1`: the pKi in assay [1] was 5.11. The compound also had an MIC in assay [2] of more than 100 mg/L.

The values above are taken from ChEMBL document CHEMBL3352563, “Design, synthesis and molecular docking of substituted 3-hydrazinyl-3-oxo-propanamides as anti-tubercular agents” (Bioorg Med Chem Lett, 2014).
